Where a SMILES comes first, the peptide text is derived from it. The star is where a group is joined. Cbz = O=C(OCc1ccccc1)*
Legend:
[1] = system: estrogen receptor (ERE-tk-luc reporter) in MCF-7 cells; assay: ERE-tk-luc luciferase transactivation assay in MCF-7 cells; format: cell-based, human; settings: MCF-7, 10 μM compound, 24 h, RLU normalized to no compound added
[2] = system: estradiol-mediated transactivation (ERE-tk-luc) in MCF-7 cells; assay: Estradiol competition transactivation luciferase reporter assay in MCF-7 cells; format: cell-based, human
How it was run: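 MCF-7 cells moved to phenol red–free DMEM with 10% charcoal-stripped FBS for 24 h, then plated at 100,000 cells/well (96-well). Next day each well was transfected with 200 ng ERE-tk-luc plasmid using Lipofectamine LTX. Cells then received 100 nM estradiol alone, test compound alone (100 nM), or estradiol plus 100 nM, 1 μM or 10 μM test compound. Bright-Glo luminescence was read, and RLU normalized to no-compound wells. Triplicates, three biological replicates.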

[3] = molecular target: GFP-GRER chimera (N-terminus of the glucocorticoid receptor fused to the human ERα ligand binding domain) (Homo sapiens, UniProt P03372); assay: GFP-GRER nuclear translocation high-content imaging assay in 6020 cells; format: cell-based
GFP-GRER chimera (N-terminus of the glucocorticoid receptor fused to the human ERα ligand binding domain), sequence (P03372 302-595, change not shown): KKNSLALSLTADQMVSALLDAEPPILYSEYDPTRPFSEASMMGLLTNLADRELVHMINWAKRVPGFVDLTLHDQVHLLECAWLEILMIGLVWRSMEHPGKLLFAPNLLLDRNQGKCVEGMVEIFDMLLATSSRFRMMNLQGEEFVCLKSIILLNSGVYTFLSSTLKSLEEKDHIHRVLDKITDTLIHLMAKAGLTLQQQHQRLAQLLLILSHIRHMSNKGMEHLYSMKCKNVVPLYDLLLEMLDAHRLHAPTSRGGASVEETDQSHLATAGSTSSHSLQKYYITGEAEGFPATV
GFP-GRER chimera (N-terminus of the glucocorticoid receptor fused to the human ERα ligand binding domain), sequence (P06536 1-565, change not shown, further chain): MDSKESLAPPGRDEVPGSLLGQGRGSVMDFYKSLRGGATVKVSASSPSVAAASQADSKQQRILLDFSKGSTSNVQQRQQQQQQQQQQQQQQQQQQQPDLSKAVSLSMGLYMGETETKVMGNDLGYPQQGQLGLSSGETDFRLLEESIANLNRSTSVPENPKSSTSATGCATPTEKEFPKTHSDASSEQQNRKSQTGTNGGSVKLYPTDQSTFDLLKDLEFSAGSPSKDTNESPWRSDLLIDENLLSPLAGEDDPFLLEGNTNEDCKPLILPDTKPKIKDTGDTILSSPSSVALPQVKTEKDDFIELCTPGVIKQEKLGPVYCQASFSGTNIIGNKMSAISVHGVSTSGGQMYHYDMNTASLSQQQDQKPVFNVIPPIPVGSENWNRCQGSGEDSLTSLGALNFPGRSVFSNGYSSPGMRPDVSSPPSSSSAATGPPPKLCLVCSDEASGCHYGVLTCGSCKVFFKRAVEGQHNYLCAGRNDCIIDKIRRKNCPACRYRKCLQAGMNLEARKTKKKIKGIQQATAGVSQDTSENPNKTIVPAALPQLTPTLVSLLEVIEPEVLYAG

[4] = MCF-7, 100 nM estradiol + 10 μM compound

Molecule | fold transactivation induction (transactivation potential) [1] | other results
C[C@]12CC[C@@H]3c4ccc(O)cc4C[C@@H](CCCCCCCCC[S+]([O-])CCCC(F)(F)C(F)(F)F)[C@H]3[C@@H]1CC[C@@H]2O (stereo partly drawn) [ICI 182,780] | 0.24 | 
CC(C)C[C@H](NC(=O)[C@H](Cc1ccccc1)NC(=O)c1cnccn1)B(O)O [bortezomib] | 0.78 | decrease in estradiol-mediated transactivation ([2]; MCF-7, 100 nM estradiol + 100 nM compound): 60%; decrease in estradiol-mediated transactivation ([2]; MCF-7, 100 nM estradiol + 1 μM compound): 54%; decrease in estradiol-mediated transactivation [2, 4]: 29%; EC50 [3]: 37 nM
tetrocarcin A [NSC 333856] | 1.34 | 
O=C(c1ccc(OCCN2CCCCC2)cc1)c1c(-c2ccc(O)cc2)sc2cc(O)ccc12 [raloxifene] | 0.89 | 
CC(C)C[C@@H](C=O)NC(=O)[C@H](CC(C)C)NC(=O)[C@H](CC(C)C)NC(=O)OCc1ccccc1 [MG132] (Cbz-Leu-Leu-Leu-aldehyde) | 0.61 | EC50 [3]: 192 nM
CC#C[C@]1(O)CC[C@H]2[C@@H]3CCC4=CC(=O)CCC4=C3[C@@H](c3ccc(N(C)C)cc3)C[C@@]21C [RU486] | 0.4 | 
CC/C(=C(\c1ccccc1)c1ccc(OCCN(C)C)cc1)c1ccccc1 [tamoxifen] |  | decrease in estradiol-mediated transactivation [2, 4]: 51%
